Assay results reported in ChEMBL document CHEMBL5653631, “A Potent and Selective ULK1 Inhibitor Suppresses Autophagy and Sensitizes Cancer Cells to Nutrient Stress” (iScience, 2018).
Values belong to the compound of their own block, whether it stands above or below them.

Key:
[1] = biological target: Activin receptor type-1-like (Homo sapiens) (UniProt P37023); assay: Inhibition of human recombinant ALK1 at 500 nM related to control ULK1
Method in brief: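 Panel of 327 recombinant human kinases, each assayed in vitro by radiometric activity assay in duplicate at a single inhibitor concentration per compound, chosen with reference to its ULK1 inhibition. Activity remaining was expressed as percent of vehicle control, and percent inhibition was calculated as 100 minus percent activity remaining.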

[2] = biological target: Calcium/calmodulin-dependent protein kinase type 1B (Homo sapiens) (UniProt Q6P2M8); assay: Inhibition of human recombinant CaMK1b at 500 nM related to control ULK1
Sequence of Calcium/calmodulin-dependent protein kinase type 1B (Homo sapiens) (Q6P2M8 whole entry): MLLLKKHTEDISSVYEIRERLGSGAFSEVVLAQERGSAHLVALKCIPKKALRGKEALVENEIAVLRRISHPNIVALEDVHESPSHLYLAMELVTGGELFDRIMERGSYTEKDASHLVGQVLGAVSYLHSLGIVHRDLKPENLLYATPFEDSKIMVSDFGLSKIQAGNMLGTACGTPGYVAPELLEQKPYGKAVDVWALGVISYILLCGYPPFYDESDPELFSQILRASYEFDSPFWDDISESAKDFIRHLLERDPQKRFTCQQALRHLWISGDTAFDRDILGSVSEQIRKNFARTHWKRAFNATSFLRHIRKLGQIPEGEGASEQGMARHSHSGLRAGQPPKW

[3] = biological target: Ephrin type-A receptor 5 (Homo sapiens) (UniProt P54756); assay: Inhibition of human recombinant EphA5 at 500 nM in presence of ATP by radiometric assay relative to control
Sequence of Ephrin type-A receptor 5 (Homo sapiens) (P54756 whole entry): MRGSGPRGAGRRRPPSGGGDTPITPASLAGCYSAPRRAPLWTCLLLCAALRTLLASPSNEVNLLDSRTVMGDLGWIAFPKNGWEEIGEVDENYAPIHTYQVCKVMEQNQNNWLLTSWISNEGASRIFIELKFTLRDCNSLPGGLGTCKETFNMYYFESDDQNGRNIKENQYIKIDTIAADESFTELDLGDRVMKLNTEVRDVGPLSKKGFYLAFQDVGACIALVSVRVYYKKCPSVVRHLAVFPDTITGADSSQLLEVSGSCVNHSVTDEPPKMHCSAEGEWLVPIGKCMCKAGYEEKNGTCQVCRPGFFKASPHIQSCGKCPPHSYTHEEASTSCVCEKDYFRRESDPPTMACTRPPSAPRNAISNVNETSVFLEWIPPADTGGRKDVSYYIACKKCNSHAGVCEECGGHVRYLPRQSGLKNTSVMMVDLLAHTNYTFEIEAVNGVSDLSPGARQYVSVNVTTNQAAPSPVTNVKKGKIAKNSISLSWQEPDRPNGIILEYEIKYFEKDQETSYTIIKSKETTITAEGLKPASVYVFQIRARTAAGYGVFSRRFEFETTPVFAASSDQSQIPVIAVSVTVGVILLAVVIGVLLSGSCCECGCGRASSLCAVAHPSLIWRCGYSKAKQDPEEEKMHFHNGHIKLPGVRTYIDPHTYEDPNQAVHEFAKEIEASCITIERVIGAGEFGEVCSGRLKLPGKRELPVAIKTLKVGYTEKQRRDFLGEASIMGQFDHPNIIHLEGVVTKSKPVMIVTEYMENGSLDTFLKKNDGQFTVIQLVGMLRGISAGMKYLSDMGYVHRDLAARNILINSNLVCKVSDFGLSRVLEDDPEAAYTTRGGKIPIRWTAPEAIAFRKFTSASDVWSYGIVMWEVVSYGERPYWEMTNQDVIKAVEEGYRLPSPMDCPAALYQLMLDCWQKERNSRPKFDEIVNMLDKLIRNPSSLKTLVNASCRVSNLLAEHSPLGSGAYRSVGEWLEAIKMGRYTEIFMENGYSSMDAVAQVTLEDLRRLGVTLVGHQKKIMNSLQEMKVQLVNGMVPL

[4] = biological target: T1, Tyrosine-protein kinase ZAP-70 (Homo sapiens) (UniProt P43403); assay: Inhibition of human recombinant ZAP70 at 500 nM related to control ULK1
T1 sequence (whole entry): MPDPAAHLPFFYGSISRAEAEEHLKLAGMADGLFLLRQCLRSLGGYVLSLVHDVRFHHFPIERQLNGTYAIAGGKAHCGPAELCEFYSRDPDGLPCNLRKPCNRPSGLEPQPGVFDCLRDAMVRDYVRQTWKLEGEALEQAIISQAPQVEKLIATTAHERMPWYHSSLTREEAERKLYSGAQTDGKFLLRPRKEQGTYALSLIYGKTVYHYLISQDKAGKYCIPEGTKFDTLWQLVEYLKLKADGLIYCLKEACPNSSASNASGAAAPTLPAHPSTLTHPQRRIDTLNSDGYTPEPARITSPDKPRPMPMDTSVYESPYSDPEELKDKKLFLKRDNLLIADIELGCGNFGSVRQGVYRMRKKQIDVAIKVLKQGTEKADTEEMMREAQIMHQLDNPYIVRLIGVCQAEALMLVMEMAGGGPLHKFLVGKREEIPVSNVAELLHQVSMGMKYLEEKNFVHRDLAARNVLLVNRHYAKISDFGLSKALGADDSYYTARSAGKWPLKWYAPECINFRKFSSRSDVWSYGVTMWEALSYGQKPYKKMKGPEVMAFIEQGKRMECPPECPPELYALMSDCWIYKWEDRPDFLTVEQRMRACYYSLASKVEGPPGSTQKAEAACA

[5] = biological target: Tyrosine-protein kinase ABL2 (Homo sapiens) (UniProt P42684); assay: Inhibition of human recombinant ABL2 at 15 nM in presence of ATP by radiometric assay relative to control
Method in brief: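 Panel of 327 recombinant human kinases in radiometric activity assays, each screened in duplicate at a single inhibitor concentration; percent activity remaining relative to vehicle control, percent inhibition taken as 100 minus activity remaining.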

[6] = biological target: Serine/threonine-protein kinase NIM1 (Homo sapiens) (UniProt Q8IY84); assay: Inhibition of human recombinant NIM1 at 15 nM related to control ULK1
Sequence of Serine/threonine-protein kinase NIM1 (Homo sapiens) (Q8IY84 whole entry): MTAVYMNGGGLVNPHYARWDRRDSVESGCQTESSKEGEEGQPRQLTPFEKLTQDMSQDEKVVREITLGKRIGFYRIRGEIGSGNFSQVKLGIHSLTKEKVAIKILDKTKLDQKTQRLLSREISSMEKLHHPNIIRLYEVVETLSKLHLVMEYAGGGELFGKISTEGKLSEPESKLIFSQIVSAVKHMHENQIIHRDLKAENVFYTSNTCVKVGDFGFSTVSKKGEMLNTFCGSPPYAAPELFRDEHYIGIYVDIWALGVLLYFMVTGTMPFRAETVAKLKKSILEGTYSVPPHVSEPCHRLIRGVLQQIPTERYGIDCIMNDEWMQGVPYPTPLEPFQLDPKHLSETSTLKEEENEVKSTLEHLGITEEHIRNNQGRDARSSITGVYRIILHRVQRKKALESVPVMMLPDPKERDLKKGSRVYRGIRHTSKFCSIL

[7] = biological target: Ephrin type-A receptor 2 (Homo sapiens) (UniProt P29317); assay: Inhibition of human recombinant EphA2 at 15 nM related to control ULK1
Sequence of Ephrin type-A receptor 2 (Homo sapiens) (P29317 whole entry): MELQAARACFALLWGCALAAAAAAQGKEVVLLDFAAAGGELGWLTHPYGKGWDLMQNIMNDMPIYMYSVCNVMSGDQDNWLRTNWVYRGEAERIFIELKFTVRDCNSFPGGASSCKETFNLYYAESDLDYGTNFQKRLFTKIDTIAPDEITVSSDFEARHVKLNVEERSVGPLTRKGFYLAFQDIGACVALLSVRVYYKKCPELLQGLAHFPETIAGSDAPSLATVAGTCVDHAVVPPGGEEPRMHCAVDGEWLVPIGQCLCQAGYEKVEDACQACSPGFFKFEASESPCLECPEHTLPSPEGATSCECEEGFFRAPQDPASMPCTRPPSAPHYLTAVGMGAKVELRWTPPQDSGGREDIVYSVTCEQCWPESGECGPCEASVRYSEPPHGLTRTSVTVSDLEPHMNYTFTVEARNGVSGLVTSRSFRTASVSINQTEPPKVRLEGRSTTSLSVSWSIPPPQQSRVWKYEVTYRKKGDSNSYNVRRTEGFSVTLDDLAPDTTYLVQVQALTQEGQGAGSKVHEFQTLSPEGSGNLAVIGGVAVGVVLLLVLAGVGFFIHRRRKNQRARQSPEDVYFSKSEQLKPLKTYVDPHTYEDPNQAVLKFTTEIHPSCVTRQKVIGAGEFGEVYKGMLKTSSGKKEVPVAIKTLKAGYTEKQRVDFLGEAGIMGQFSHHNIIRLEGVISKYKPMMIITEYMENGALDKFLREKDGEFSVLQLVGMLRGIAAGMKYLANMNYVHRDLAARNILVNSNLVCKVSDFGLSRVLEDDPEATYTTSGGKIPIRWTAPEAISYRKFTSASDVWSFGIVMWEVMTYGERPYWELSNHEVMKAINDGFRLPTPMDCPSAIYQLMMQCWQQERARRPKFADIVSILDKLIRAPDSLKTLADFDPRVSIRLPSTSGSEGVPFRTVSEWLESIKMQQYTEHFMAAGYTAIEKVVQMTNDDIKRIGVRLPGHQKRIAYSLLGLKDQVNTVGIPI

[8] = biological target: Cyclin-dependent kinase 5 (Homo sapiens) (UniProt Q00535); assay: Inhibition of human recombinant CDK5 at 15 nM related to control ULK1
Sequence of Cyclin-dependent kinase 5 (Homo sapiens) (Q00535 whole entry, looked up): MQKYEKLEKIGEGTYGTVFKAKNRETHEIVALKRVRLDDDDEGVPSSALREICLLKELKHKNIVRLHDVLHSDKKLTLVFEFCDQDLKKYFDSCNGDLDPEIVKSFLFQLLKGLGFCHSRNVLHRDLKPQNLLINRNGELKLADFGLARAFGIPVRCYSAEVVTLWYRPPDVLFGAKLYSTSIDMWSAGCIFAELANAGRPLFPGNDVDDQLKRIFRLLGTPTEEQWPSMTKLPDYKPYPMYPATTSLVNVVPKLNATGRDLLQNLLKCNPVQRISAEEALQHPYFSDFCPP

[9] = biological target: Serine/threonine-protein kinase 26 (Homo sapiens) (UniProt Q9P289); assay: Inhibition of human recombinant MST4 at 40 nM related to control ULK1
Sequence of Serine/threonine-protein kinase 26 (Homo sapiens) (Q9P289 2-416 limits assumed): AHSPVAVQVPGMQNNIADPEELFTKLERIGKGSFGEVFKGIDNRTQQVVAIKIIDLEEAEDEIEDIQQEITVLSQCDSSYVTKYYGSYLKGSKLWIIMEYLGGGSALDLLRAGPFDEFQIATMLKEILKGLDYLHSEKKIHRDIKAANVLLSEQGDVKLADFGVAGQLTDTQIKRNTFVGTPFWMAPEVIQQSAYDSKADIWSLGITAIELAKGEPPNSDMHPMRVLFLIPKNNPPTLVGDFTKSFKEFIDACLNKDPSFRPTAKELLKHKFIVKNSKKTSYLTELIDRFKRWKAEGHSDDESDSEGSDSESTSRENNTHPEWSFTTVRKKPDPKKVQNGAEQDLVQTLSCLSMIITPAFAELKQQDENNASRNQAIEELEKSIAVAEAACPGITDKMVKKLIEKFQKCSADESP

[10] = biological target: Ribosomal protein S6 kinase alpha-1 (Homo sapiens) (UniProt Q15418); assay: Inhibition of human recombinant RSK1 at 40 nM related to control ULK1
Sequence of Ribosomal protein S6 kinase alpha-1 (Homo sapiens) (Q15418 whole entry): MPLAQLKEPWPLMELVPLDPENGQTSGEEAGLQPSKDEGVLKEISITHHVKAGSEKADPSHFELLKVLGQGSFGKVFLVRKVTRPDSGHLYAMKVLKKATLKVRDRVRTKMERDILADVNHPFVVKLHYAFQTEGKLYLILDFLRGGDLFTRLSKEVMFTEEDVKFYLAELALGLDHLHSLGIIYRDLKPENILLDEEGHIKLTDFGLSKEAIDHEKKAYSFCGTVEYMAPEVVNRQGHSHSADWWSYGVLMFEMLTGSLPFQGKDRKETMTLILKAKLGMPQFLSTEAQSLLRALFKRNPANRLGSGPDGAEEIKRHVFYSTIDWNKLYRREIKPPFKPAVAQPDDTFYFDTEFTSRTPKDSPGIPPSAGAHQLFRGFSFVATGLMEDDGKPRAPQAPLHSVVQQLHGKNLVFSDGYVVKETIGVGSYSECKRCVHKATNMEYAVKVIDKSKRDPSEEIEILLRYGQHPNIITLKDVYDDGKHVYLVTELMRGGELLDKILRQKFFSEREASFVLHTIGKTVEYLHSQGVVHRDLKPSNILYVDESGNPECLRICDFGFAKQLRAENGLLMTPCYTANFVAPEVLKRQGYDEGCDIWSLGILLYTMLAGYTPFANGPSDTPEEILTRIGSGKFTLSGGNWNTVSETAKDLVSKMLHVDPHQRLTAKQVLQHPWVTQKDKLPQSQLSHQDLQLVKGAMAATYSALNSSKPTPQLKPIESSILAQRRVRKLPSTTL

[11] = biological target: Homeodomain-interacting protein kinase 1 (Homo sapiens) (UniProt Q86Z02); assay: Inhibition of human recombinant HIPK1 at 40 nM in presence of ATP by radiometric assay relative to control
[12] = biological target: Cyclin-dependent kinase 2 (Homo sapiens) (UniProt P24941); assay: Inhibition of human recombinant CDK2 at 40 nM related to control ULK1
[13] = biological target: T2, Serine/threonine-protein kinase 17B (Homo sapiens) (UniProt O94768); assay: Inhibition of human recombinant DRAK2 at 40 nM in presence of ATP by radiometric assay relative to control
T2 sequence (whole entry): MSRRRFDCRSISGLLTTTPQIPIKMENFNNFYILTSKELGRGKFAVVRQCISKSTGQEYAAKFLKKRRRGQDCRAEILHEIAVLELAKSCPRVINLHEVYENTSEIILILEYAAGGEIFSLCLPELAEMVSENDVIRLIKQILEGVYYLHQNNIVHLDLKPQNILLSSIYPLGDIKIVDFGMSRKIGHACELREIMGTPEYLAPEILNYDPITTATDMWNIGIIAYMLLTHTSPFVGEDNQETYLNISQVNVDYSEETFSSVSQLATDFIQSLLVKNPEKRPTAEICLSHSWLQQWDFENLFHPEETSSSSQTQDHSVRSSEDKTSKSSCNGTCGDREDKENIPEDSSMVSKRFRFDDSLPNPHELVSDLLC

Sequence of Activin receptor type-1-like (Homo sapiens) (P37023 whole entry): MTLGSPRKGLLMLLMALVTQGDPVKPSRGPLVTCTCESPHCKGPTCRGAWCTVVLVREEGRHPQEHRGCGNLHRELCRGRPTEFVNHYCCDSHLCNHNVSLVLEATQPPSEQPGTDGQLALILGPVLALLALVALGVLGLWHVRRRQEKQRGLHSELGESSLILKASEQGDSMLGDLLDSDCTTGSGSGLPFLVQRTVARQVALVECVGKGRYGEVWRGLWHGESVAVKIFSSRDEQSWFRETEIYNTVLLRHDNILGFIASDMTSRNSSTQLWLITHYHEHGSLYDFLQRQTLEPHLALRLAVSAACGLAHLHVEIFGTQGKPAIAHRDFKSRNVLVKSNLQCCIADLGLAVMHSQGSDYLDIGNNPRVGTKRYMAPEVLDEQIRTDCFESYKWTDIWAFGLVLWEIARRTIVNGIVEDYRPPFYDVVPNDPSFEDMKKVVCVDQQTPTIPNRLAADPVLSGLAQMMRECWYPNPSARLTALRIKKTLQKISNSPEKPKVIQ

fold change (FC) [1]: 0
fold change (FC) [2]: 0
inhibition [3]: 19%
fold change (FC) [4]: 0.01
SMILES: CNC(=O)c1ccccc1Oc1nc(Nc2cc(OC)c(OC)c(OC)c2)ncc1Br

inhibition [5]: 42%
fold change (FC) [6]: 0.07
fold change (FC) [7]: 0
fold change (FC) [8]: 0.26
SMILES: CC(C)[C@H](NC(=O)c1cc(-c2cnn3cc(-c4ccc(OCCN5CCCCC5)cc4)cnc23)cs1)C(F)(F)F

fold change (FC) [9]: 0
fold change (FC) [10]: 0.11
inhibition [11]: 0%
fold change (FC) [12]: 0.4
inhibition [13]: 39%
SMILES: O=C(N[C@@H](C1CC1)C(F)(F)F)c1cc(-c2cnn3cc(-c4ccc(F)cc4)cnc23)cs1
